Series [1] addresses purified human recombinant NAPE-PLD (Homo sapiens, UniProt Q6IQ20). Description: Inhibition of purified human recombinant NAPE-PLD. The class given is biochemical. The procedure, abridged:
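Purified recombinant human NAPE-PLD. Michaelis-Menten kinetics and activity time-course were run with vehicle (1% DMSO) or test compound at 50 or 100 μM. Reversibility was tested by rapid dilution after preincubating the enzyme with vehicle (1% DMSO) or test compound (100 μM).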

The target in series [2] is T1, Q320A NAPE-PLD mutant (Homo sapiens, UniProt Q6IQ20, Q320A).
T1 sequence (Q6IQ20 1-393 Q320A): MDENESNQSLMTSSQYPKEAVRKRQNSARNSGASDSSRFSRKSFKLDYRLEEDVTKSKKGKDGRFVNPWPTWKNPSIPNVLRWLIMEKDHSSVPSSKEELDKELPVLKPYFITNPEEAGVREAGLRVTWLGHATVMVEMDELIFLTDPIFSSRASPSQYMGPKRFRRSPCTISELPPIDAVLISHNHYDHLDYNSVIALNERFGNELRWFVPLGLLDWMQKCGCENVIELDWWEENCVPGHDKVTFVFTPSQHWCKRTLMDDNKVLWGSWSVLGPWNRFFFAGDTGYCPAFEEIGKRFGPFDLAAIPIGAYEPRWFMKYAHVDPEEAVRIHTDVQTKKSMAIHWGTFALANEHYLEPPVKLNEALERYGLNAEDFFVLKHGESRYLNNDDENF
Description: Inhibition of Q320A NAPE-PLD mutant. The class given is biochemical.

Series [3] addresses T2, Q320S NAPE-PLD (Homo sapiens, UniProt Q6IQ20, Q320S).
T2 sequence (Q6IQ20 1-393 Q320S): T1 sequence (Q6IQ20 1-393 Q320A) with A320S
The series is described as follows: Inhibition of Q320S NAPE-PLD mutant. Format: biochemical.

Series [4] has as its target T3, NAPE-PLD mutant Q158S/Y159S (Homo sapiens, UniProt Q6IQ20, Q158S/Y159S).
T3 sequence (Q6IQ20 1-393 Q158S/Y159S): T1 sequence (Q6IQ20 1-393 Q320A) with Q158S, Y159S, A320Q
The series is described as follows: Inhibition of double NAPE-PLD mutant Q158S/Y159S. The class given is biochemical. The note with it: mutant unable to bind bile acids.

Series [5] addresses carbonic anhydrase (CA) II (Homo sapiens, UniProt P00918). The series is described as follows: Selectivity: zinc-dependent enzyme carbonic anhydrase II. Particulars: 50 μM. The class given is biochemical.
Series [6] has as its target neutral endopeptidase (Homo sapiens, UniProt P08473). Description: Selectivity: zinc-dependent enzyme neutral endopeptidase. Format: biochemical. The note with it: 50 μM.
The target of series [7] is angiotensin-converting enzyme (ACE) (Homo sapiens, UniProt P12821). Description: Selectivity: zinc-dependent enzyme ACE. Format: biochemical. The note with it: 50 μM.
The test system of series [8] is isofunctional, but zinc-independent enzyme activities present in cytosolic and microsomal fractions of mouse brain or small intestine. Description: Isofunctional zinc-independent enzyme activities in mouse tissue fractions. Format: biochemical. Particulars: 300 μM.
The target of series [9] is T4, human fatty acid amide hydrolase (FAAH)-1 (Homo sapiens, UniProt O00519).
T4 sequence (O00519 1-579): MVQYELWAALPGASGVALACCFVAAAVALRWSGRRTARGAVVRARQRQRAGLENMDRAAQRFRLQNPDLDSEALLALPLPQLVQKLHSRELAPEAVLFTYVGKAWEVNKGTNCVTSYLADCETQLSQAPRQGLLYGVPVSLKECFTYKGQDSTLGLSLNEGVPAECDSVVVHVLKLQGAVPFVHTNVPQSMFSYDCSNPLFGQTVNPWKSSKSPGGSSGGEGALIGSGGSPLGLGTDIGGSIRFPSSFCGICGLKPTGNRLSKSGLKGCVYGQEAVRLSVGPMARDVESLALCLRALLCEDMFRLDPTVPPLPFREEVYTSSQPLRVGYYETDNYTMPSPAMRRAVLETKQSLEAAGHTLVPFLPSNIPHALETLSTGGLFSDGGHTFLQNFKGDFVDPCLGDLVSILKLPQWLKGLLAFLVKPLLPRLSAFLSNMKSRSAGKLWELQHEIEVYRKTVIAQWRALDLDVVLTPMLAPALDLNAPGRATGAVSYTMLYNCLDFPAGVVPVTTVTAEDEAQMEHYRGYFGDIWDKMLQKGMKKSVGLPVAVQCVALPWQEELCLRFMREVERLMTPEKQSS
Description: Selectivity: FAAH-1 activity. Particulars: 300 μM. The class given is biochemical.

For series [10], the target named is T5, human N-acylethanolamine acid amidase (NAAA) (Homo sapiens, UniProt Q02083).
T5 sequence (Q02083 29-359): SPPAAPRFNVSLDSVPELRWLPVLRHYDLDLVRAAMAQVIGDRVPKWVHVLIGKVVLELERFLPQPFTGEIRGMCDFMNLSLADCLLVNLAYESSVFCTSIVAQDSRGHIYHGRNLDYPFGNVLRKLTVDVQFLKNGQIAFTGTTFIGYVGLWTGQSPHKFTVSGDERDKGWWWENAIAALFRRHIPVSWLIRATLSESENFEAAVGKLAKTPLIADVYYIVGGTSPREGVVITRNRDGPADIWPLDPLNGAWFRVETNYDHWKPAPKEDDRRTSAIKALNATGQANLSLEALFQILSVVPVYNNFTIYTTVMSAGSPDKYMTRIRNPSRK
The series is described as follows: Selectivity: NAAA activity. The class given is biochemical. The note with it: 300 μM.

For series [11], the system named is Human HEK-293 cells. Description: NAPE and FAE levels in intact HEK-293 cells by LC-MS. Particulars: 50 μM, 4 hours. Format: cell-based. The procedure, abridged: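 Human HEK-293 cells, which express NAPE-PLD constitutively, incubated with test compound at 50 μM for 4 h. Lipid extracts then prepared, and NAPE and fatty acid ethanolamide levels measured by liquid chromatography-mass spectrometry.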

A short description of series [12]: Solubility in assay buffer. Format: physicochemical. Particulars: microscopic inspection of assay wells.

Residue numbers refer to the chain shown, from its start.

Chain of purified human recombinant NAPE-PLD (Q6IQ20 whole entry): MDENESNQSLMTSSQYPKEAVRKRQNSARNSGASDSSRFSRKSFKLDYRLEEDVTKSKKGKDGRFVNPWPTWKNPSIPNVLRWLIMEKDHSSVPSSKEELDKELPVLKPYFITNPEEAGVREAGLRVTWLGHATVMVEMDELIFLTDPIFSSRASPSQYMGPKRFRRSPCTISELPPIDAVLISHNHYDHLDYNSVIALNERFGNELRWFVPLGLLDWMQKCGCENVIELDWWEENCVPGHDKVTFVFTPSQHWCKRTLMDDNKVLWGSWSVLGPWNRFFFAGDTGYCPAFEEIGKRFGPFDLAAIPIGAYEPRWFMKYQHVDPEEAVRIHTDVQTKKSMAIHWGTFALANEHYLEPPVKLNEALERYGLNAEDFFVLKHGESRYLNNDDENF
Chain of neutral endopeptidase (P08473 whole entry, species assumed): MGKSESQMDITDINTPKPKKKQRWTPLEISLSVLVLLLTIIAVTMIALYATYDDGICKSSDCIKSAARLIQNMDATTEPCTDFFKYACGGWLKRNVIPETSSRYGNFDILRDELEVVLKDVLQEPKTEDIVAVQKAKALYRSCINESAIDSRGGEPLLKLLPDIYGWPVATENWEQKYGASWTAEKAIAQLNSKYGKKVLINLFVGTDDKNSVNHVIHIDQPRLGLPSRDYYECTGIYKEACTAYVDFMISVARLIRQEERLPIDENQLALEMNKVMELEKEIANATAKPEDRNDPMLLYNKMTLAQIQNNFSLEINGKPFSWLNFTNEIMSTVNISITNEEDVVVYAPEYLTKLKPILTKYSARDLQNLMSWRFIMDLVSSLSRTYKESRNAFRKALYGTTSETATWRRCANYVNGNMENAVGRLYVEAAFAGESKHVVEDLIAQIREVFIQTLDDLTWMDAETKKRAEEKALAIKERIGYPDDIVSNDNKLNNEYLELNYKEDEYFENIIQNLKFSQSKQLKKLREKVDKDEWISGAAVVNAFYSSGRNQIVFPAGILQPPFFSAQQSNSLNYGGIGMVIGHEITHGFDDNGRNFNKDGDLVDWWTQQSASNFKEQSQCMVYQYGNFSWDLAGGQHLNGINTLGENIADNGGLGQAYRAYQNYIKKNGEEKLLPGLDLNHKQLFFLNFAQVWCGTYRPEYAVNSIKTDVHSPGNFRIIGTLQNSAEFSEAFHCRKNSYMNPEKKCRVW
Chain of angiotensin-converting enzyme (ACE) (P12821 30-1306, species assumed): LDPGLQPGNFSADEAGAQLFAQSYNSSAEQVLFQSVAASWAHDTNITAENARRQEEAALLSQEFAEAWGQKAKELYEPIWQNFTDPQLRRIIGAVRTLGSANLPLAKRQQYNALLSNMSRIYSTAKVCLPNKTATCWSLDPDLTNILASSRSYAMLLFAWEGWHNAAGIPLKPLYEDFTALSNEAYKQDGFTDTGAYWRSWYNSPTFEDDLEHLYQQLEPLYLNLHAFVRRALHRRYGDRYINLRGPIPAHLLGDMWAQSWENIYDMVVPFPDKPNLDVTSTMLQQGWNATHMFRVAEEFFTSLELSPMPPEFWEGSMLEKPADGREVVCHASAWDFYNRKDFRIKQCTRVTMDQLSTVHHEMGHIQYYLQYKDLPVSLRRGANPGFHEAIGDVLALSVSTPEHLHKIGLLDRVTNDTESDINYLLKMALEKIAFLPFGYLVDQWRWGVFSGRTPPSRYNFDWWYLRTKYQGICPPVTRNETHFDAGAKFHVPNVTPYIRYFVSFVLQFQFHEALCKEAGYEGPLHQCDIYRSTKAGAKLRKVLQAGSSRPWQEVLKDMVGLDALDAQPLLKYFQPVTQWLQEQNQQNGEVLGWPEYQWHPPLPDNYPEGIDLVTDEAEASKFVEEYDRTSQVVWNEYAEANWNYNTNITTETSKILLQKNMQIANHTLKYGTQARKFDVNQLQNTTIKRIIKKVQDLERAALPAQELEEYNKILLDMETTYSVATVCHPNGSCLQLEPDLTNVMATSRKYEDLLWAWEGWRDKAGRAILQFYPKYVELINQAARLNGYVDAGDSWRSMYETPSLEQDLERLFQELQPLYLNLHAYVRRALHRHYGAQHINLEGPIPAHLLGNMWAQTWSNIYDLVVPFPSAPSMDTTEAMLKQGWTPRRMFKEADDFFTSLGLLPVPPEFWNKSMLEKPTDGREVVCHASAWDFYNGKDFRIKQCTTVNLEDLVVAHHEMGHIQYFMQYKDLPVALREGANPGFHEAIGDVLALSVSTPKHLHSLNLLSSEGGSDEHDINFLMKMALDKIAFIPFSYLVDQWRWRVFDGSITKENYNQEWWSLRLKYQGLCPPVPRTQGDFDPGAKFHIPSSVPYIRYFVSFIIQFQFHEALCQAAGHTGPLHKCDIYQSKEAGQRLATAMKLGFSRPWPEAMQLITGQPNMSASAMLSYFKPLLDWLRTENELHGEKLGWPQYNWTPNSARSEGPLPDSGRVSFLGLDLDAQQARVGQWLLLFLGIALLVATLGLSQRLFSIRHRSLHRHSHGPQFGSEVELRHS

With `O=C(Cc1cccs1)N[C@@H]1C(=O)N2C(C(=O)O)=C(/C=C/c3ccc([N+](=O)[O-])cc3[N+](=O)[O-])CS[C@H]12` [nitrocefin, reference compound], in [1] (identical conditions as 18), the “Inhibition of purified NAPE-PLD (concentration-response, Figure 3a)” value was “inactive”.

For the compound `O=c1[nH]c(=O)c2cc(S(=O)(=O)Nc3ccc(-c4ccncc4)cc3)ccc2[nH]1` [Compound 18, 2,4-dioxo-N-[4-(4-pyridyl)phenyl]-1H-quinazoline-6-sulfonamide], in [1] (18 at 50 or 100 μM), the “Time-course of NAPE-PLD inhibition” value is “rapid”. Besides, the “Mechanism of NAPE-PLD inhibition (kinetic analyses)” value in series [1] (Michaelis-Menten kinetics, 18 at 50 or 100 μM) is “uncompetitive”. Further, in series [1] (preincubated with 100 μM), the “Reversibility upon dilution of enzyme-inhibitor complex (rapid dilution assay)” value is reported as “readily reversed”. The IC50 in [2] amounted to 89.2 ± 2.3 µM. This compound also gave a concentration for half-maximal inhibition (IC50) in series [3] of 36.7 ± 1.6 µM. Besides, the “Susceptibility of Q158S/Y159S mutant to inhibition” value in series [4] is given as “as susceptible to inhibition by 18 as wild-type NAPE-PLD”. Moreover, the “Inhibitory effect on carbonic anhydrase (CA) II” value in series [5] is given as “no inhibitory effect”. Also, the “Inhibitory effect on neutral endopeptidase” value in [6] was “no inhibitory effect”. In addition, in series [7], the “Inhibitory effect on angiotensin-converting enzyme (ACE)” value was “no inhibitory effect”. Also, the “Effect on isofunctional zinc-independent enzyme activities” value in series [8] is reported as “did not affect”. In addition, the “Effect on human FAAH-1 activity” value in [9] was “did not affect”. Also, the “Effect on human NAAA activity” value in series [10] is “did not affect”. In addition, in series [11], the “Endogenous oleoylethanolamide (OEA) levels in HEK-293 cells” value is “remained unmodified”, the “Endogenous palmitoylethanolamide (PEA) levels in HEK-293 cells” value is given as “remained unmodified” and the “NAPE levels in HEK-293 cells” value was “substantial accumulation”. In addition, the “Solubility in assay / aqueous buffer” value in [12] is “adequate solubility”.

Broadly, the IC50 is the midpoint of a concentration-inhibition curve. High values mean weaker potency, low ones greater potency.

Source of the values: paper PMC5730275 (Chemical communications (Cambridge, England), 2017).
